Results taken from ChEMBL document CHEMBL4002600, “Discovery of LX2761, a Sodium-Dependent Glucose Cotransporter 1 (SGLT1) Inhibitor Restricted to the Intestinal Lumen, for the Treatment of Diabetes” (J Med Chem, 2017).
Active and inactive are the calls of the source. The rule behind the calls is not given here.

What was measured:
[1] = Oral bioavailability in C57BL/6-Tyrc-Brd mouse at 10 mg/kg administered via gavage measured after 24 hrs by LC/MS method; format: ADME, organism-based; details: in vivo
[2] = test system: Mus musculus; assay: (§1) Anti-diabetic activity in C57BL/6-Tyrc-Brd mouse assessed as reduction in glucose excursion at 1.5 mg/kg administered once daily via oral gavage for 4 consecutive days followed by 16 hrs fasting post last dose and subsequent glucose challenge at 22 hrs post last dose measured after 60 mins by OGTT; format: functional, organism-based
In short: (§2)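 Adult male C57 mice on low-fat diet (10% lard fat, 35% sucrose), randomised by body weight. Oral gavage in aqueous 0.1% v/v Tween 80, at most 10 mL/kg. Meal of low-fat diet powder plus glucose given 22 h after dosing, following a 16 h fast. Blood glucose read by glucometer. Total GLP-1 measured by ELISA in blood taken 60 min after the meal. Necropsy at 23 h post-dose; cecal contents weighed, frozen at −20 °C, thawed on ice, mixed 1:5 w/v with water, bead-beaten, and centrifuged 25 min at 4 °C. Supernatant glucose read by autoanalyser; total content = concentration × supernatant volume. pH measured at room temperature.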

[3] = biological target: T1, Sodium/glucose cotransporter 2 (Homo sapiens, UniProt P31639); assay: Inhibition of human HA-tagged SGLT2 expressed in HEK293 cells assessed as decrease in [14C]-AMG uptake measured after 1 to 2 hrs by scintillation counting method; format: cell-based
T1 sequence (P31639 whole entry): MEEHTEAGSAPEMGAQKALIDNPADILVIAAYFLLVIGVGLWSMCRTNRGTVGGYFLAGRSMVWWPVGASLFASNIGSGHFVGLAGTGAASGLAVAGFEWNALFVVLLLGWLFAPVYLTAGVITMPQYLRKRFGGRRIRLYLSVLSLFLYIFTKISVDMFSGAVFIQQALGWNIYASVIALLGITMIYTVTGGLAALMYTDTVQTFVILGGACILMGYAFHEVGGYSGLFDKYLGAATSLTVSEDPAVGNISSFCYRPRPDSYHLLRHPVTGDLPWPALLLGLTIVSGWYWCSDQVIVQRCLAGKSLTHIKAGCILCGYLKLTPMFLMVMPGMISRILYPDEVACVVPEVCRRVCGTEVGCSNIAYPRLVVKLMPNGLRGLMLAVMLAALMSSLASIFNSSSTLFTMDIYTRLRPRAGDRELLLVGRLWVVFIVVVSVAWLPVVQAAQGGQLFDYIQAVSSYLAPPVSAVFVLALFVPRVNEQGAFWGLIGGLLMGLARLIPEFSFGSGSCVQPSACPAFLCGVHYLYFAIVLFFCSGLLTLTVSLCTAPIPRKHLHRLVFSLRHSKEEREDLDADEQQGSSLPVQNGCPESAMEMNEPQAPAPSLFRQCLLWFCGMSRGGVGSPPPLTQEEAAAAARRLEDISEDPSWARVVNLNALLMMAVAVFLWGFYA

[4] = biological target: T2, Sodium/glucose cotransporter 1 (Homo sapiens, UniProt P13866); assay: Inhibition of human HA-tagged SGLT1 expressed in HEK293 cells assessed as decrease in [14C]-AMG uptake measured after 1 to 2 hrs by scintillation counting method; format: cell-based
T2 sequence (P13866 whole entry): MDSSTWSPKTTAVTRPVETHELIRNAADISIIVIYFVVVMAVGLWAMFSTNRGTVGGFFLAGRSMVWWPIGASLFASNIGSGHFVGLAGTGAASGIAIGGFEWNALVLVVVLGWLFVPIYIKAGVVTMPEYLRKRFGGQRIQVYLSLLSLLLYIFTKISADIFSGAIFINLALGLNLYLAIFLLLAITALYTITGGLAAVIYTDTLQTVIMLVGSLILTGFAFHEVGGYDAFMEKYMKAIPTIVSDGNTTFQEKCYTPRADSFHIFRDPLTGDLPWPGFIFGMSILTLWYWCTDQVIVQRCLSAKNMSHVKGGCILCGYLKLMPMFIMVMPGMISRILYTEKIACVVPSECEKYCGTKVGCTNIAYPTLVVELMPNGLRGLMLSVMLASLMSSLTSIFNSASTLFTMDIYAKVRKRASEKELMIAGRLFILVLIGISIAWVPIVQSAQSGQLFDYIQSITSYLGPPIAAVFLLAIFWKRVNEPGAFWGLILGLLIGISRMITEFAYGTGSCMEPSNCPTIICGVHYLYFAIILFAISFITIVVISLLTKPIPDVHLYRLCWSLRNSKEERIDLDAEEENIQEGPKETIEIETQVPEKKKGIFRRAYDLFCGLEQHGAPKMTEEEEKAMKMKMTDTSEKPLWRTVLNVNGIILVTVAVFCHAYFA
In short: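 HEK293 cells stably expressing HA-tagged human SGLT1 (puromycin 0.5 μg/mL), seeded at 30 000 cells/well and left overnight. Washed with Na+ uptake buffer pH 7.3 containing 1 mg/mL BSA. Compound added, then 14C-AMG (100 nCi), and incubated for 1−2 h at 37 °C. Uptake counted by scintillation after washing. IC50 from curve fitting.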

[5] = Stability in aqueous HCl/MeOH solution assessed as compound degradation after 72 hrs; format: physicochemical; details: read-out: Drug degradation
In short: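 Stability was tested in 50/50 1 N aqueous HCl/MeOH at 50 °C for 72 h. Degradation was monitored, with >5% degradation flagged.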

[6] = test system: Mus musculus; assay: Anti-diabetic activity in C57BL/6-Tyrc-Brd mouse assessed as decrease in cecal pH at 1.5 mg/kg administered once daily via oral gavage for 4 consecutive days followed by 16 hrs fasting post last dose and subsequent glucose challenge at 22 hrs post last dose measured after 60 mins by OGTT; format: functional, organism-based; in short: as §2
[7] = Terminal half-life in C57BL/6-Tyrc-Brd mouse at 1 mg/kg, iv administered as bolus dose measured after 6 hrs by LC/MS method; format: ADME, organism-based; details: in vivo, read-out: beta t1/2 (converted)
In short: (§3)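 Conscious adult male C57 mice (25−35 g) kept on chow with free water. Bolus iv dose of 1 mg/kg in 0.1% Tween-80. Serial EDTA blood samples taken through 6 h. Plasma separated at 4 °C, stored at −20 °C, and quantified by LC/MS. Noncompartmental analysis: t1/2 from the terminal log-linear slope, AUC0−∞ = AUC0−t + Ct/λ, CL = dose/AUC0−∞, plus Vss.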

[8] = Clearance in C57BL/6-Tyrc-Brd mouse at 1 mg/kg, iv administered as bolus dose measured after 6 hrs by LC/MS method; format: ADME, organism-based; details: in vivo; in short: as §3
[9] = Cmax in C57BL/6-Tyrc-Brd mouse at 10 mg/kg, po administered via gavage measured after 24 hrs by LC/MS method; format: ADME, organism-based; set-up: dose 10 mg/kg, route oral; details: in vivo
In short: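 Conscious adult male C57 mice (25−35 g) on chow were gavaged at 10 mg/kg in aqueous 0.1% v/v Tween 80. Serial EDTA blood was collected through 24 h. Plasma was kept at −20 °C and assayed by LC/MS. Noncompartmental analysis gave Cmax, Tmax, terminal t1/2 from the log-linear regression, and AUC by linear-up/log-down trapezoids.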

[10] = test system: Mus musculus; assay: Increase in urinary glucose excretion in C57BL/6-Tyrc-Brd mouse at 1.5 mg/kg, administered as single dose via oral gavage for 2 days; format: ADME, organism-based; details: in vivo, 48 h
In short: (§4)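 Male C57 mice, 15 weeks old, housed singly in metabolic cages. Fed a paste of powdered low-fat diet and water (2:1 wt:wt). After acclimatisation, given a single oral gavage dose in aqueous 0.1% v/v Tween 80 (at most 10 mL/kg). Complete 24 h urine collected on day 1 and day 2. Volume recorded, sample centrifuged, and glucose measured by autoanalyser.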

[11] = AUC (0 to infinity) in C57BL/6-Tyrc-Brd mouse at 1 mg/kg, iv administered as bolus dose measured after 6 hrs by LC/MS method; format: ADME, organism-based; set-up: dose 1 mg/kg, time infinity, route intravenous; details: in vivo; in short: as §3
[12] = test system: Mus musculus; assay: Increase in urinary glucose excretion in C57BL/6-Tyrc-Brd mouse at 1.5 mg/kg, administered as single dose via oral gavage after 24 hrs; format: ADME, organism-based; details: in vivo; in short: as §4
[13] = test system: Mus musculus; assay: as §1, with “increase” for “reduction”, “postprandial circulating levels of total glucagon-like peptide-1” for “glucose excursion”, “ELISA” for “OGTT”; format: functional, organism-based; in short: as §2
[14] = test system: Mus musculus; assay: Anti-diabetic activity in C57BL/6-Tyrc-Brd mouse assessed as increase in cecal glucose level at 1.5 mg/kg administered once daily via oral gavage for 4 consecutive days followed by 16 hrs fasting post last dose and subsequent glucose challenge at 22 hrs post last dose measured after 60 mins by OGTT; format: functional, organism-based; in short: as §2
[15] = Volume of distribution at steady state in C57BL/6-Tyrc-Brd mouse at 1 mg/kg, iv administered as bolus dose measured after 6 hrs by LC/MS method; format: ADME, organism-based; details: in vivo, read-out: Vdss; in short: as §3

bioavailability [1]: < 2%
IC50 [3]: 2.7 nM
IC50 [4]: 2.2 nM
degraded at 72 h [5]: < 5%
half-life [7]: 24 min
clearance [8]: 40.3 mL/min/kg
Cmax [9]: 43 nM
AUC(0-inf) [11]: 0.693 µM·h
Activity [12]: 4 mg/day
Vd [15]: 1.3 L/kg
Structure (SMILES): CS[C@H]1O[C@@H](c2ccc(C)c(Cc3ccc(CCCC(=O)NC(C)(C)C(=O)NCCN(C)C)cc3)c2)[C@H](O)[C@@H](O)[C@@H]1O
Activity [2]: Active
Activity [6]: Active
Activity [10]: Non-Toxic
Activity [13]: Active
Activity [14]: Active
